Shown are actives, neighbours in structure and some others; about 0.85% of the full set was active somewhere.
CatG inh: inhibitors of human cathepsin G; P08311; purified enzyme, AMC-tetrapeptide fluorescence, pooled mixtures; inhibition, % at 5 µM (by protocol); 62,000 compounds, 0.2% hits;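 active = inhibition above 20% in each of the two mixture wells holding the compound; inactive = inhibition of 20% or less in either well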;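 also: 0% = enzyme control without mixture and 100% = blank lacking enzyme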
FXIIa mix inh: blocks human factor XIIa in pooled compound mixtures | P00748 | purified FXIIa, fluorogenic substrate | inhibition, % at 5 µM | 62,000 compounds, 0.2% hits | AID 684;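 also: 0% = enzyme without compound and 100% = no enzyme blank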
Target sequence (P00748 20-372 limits assumed): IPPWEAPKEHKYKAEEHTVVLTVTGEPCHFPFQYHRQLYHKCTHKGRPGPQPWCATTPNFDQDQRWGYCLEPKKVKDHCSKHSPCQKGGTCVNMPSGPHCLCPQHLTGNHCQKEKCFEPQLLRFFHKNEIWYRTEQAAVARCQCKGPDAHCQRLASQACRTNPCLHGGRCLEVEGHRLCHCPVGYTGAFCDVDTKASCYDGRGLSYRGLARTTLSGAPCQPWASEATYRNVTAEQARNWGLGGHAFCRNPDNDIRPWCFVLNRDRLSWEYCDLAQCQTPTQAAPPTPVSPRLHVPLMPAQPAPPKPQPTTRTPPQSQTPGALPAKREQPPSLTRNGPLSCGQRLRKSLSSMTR
Target sequence (P00748 373-615 limits assumed): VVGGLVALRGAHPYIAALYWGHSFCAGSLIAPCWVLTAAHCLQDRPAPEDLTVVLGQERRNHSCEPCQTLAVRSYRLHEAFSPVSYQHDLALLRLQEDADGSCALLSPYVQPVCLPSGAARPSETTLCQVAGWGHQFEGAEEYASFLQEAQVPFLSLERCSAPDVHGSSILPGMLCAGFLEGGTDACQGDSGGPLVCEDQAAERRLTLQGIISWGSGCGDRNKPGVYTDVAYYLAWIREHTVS
WNV NS2B-NS3 inh: blocks West Nile virus NS2B-NS3 protease activity; P06935; WNV NS2B-NS3 protease, fluorogenic substrate Ex360/Em465; active compounds read low; z-score (concentration not given with the values); 65,000 compounds, 0.18% hits; AID 577; in the data active = z-score below about -3
FXIa mix inh: factor XIa (human) inhibition, mixture screen. P03951. purified FXIa, fluorogenic substrate, pooled mixtures. inhibition, % at 5 µM. 62,000 compounds, 0.19% hits;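 also: each value is inhibition by a whole ten-compound pool holding the compound; 0% = enzyme with no mixture and 100% = wells lacking enzyme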
AP ELISA ortho: orthogonal test for alternative complement pathway inhibitors; Human serum alternative complement pathway, LPS-coated ELISA, C3 deposition; tested in compound mixtures; 62,000 compounds, 0.08% hits; inhibition, % at 5 µM;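 active = inhibition above 30% in each of the two pooled mixtures holding the compound, so the lower value exceeds 30%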;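 also: 0% = serum in Mg-EGTA without compound and 100% = EDTA serum blank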
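Assay system: human serum alternative complement pathway, C3 deposition on LPS-coated wells; Dosing: 5 µM per compound in ten-compound mixtures; Detection: Anti-C3 ELISA, OD 450 nm; Buffer or medium: Mg2+-EGTA GVB++ buffer containing human serum at 1:15 dilution; Timing: 1 h at 37 °C; Replication: two different pools per compound.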
C1s block: blocks human complement C1s protease activity. 62,000 compounds, 0.16% hits. purified C1s, fluorogenic AMC substrate, pooled mixtures. mean inhibition % of two 10-compound mixtures (active compounds read high), % at 5 µM (by protocol). AID 538. P09871;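 active = inhibition above 20% in each of the two 10-compound mixture wells holding the compound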;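 also: 0% = enzyme wells lacking compound mixture and 100% = no-enzyme blank wells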
* = called active by the depositor; x = not tested or not shown. Rule as the data show it, unless noted: active = inhibition above about 20% (passing the limit was not always enough); inactive = the rest.

SMILES | CatG inh | FXIIa mix inh | WNV NS2B-NS3 inh | FXIa mix inh | AP ELISA ortho | C1s block
Cc1cccc(NC(=O)CSCc2c(C)noc2C)c1C | 9 | 1 | -1 | 6 | 6 | 14
CCOC(=O)C1=C(C)NC(=O)C1(NC(=O)c1cccnc1)C(F)(F)F (stereo not given) | 10 | 1 | 1.1 | 4 | -3 | 13
COc1ccc(N2CCN(CCNC(=O)c3cccn4c(=O)c5ccc(Cl)cc5nc34)CC2)cc1 | 4 | 2 | 0.62 | 8 | 12 | -31
CCCCn1c(Cl)nc2c1c(=O)n(C)c(=O)n2C | 9 | -11 | -1.4 | 8 | 29 | 5
CC1CCN(C(=S)c2ccccc2O)CC1 | 0 | 4 | -0.52 | 0 | 1 | -70
COc1ccc(NC(=O)C2CC(=O)N(c3cc(C)ccc3C)C2)cc1 (stereo not given) | 48 | 2 | 1.1 | 67* | 8 | -6
O=C(c1cccnc1)N1CCCc2ccccc21 | -6 | 9 | -0.33 | -2 | -9 | -3
O=C(CN1C(=O)NC2(CCCC2)C1=O)N1CCN(C(=O)c2ccco2)CC1 | 6 | -4 | -0.14 | 4 | 6 | -6
CCOC(=O)CSc1nnnn1-c1cc(OC)ccc1OC | -19 | 13 | 1.6 | 2 | -23 | -22
CC(C)C(CC(=O)N1CCCCC1)C1CCOC(C)(C)C1 (stereo not given) | 28* | 16 | x | 19 | 1 | -11
CCCS(=O)(=O)N1CCC(C(=O)NCCN(C)Cc2ccccc2)CC1 | -3 | 0 | 0.24 | -4 | 7 | -5
CCCCn1nc(C(=O)O)ccc1=O | 2 | 0 | -1.5 | 3 | -1 | 0
CCOC(=O)c1c(C)n(C)c2ccc(O)c(CN3CCCCC3)c12 | 1 | 6 | -0.55 | 2 | 0 | -4
COc1cccc(-n2c(SCC(=O)N3CCOCC3)nnc2-c2c[nH]c3ccccc23)c1 | 6 | 6 | -0.3 | 24* | 8 | -5
O=C(c1cc(-c2ccccc2O)on1)N1CCc2ccccc2C1 | 4 | 13 | -1.3 | 3 | -2 | 8
CCN1C(=O)c2ccc(-c3nc4ccccc4c(=O)o3)cc2C1=O | 39* | -5 | 2 | 12 | 9 | 12
Cc1cccn2c(=O)c(C=NCc3ccco3)c(Nc3ccc(Cl)cc3)nc12 | 7 | -10 | -3.3* | 3 | 8 | 8
CCOC(=O)c1c(NC(N)=O)sc(C)c1C | 15 | 7 | 1.7 | 29* | -4 | 19
CCOC(=O)N1CCN(C(=O)CN(c2cccc(C)c2)S(=O)(=O)c2ccc(C)cc2)CC1 | 10 | 9 | -0.29 | 7 | 3 | 58*
CC(C)CCN1CC(C(=O)NCc2ccc(F)cc2)CC1=O (stereo not given) | -1 | 2 | -4* | 8 | 19 | -26
CCOC(=O)C(CC(=O)O)N1CCCCC1 (stereo not given) | x | x | -3.1* | x | x | x
COC(=O)c1ccc(OC(=O)C2CC(=O)N(c3ccc(C)cc3C)C2)cc1 (stereo not given) | 40 | -4 | -0.42 | 31* | 16 | -2
Cc1cccc(-n2c(Cc3cc(=O)[nH]c(=O)[nH]3)nnc2SCC(=O)N2CCCCC2)c1 | 0 | 11 | -1.3 | 21* | 1 | -5
O=C(c1noc2c1CCc1ccccc1-2)N1CCOCC1 | 37* | 10 | 1.6 | 3 | 12 | -12
COC(=O)c1ccc(Cn2cc(Cl)cn2)cc1 | 14 | 15 | -0.86 | 8 | 5 | 13
SMILES | CatG inh | FXIIa mix inh | WNV NS2B-NS3 inh | FXIa mix inh | AP ELISA ortho | C1s block
NC(=O)C1CCN(CC(=O)N2c3ccccc3CCc3ccccc32)CC1 | 11 | 30* | -0.96 | 7 | 6 | 12
CCOC(=O)N1CCN(c2nc(-c3ccc(OC)cc3)no2)CC1 | 3 | 9 | -1.1 | 8 | 10 | 1
CC(=O)c1cn(CC(=O)NCc2ccc3c(c2)OCO3)c2ccccc12 | 14 | 2 | 0.02 | 7 | 9 | 64*
COc1ccc2[nH]c(=O)c(CN(Cc3cccs3)Cc3nnnn3C(C)(C)C)cc2c1 | 22 | 6 | 0.2 | 22* | 4 | 13
Cc1ccc(C(=O)C2=C(O)C(=O)N(CCN3CCOCC3)C2c2ccccn2)o1 (stereo not given) | x | x | -0.49 | x | x | x
O=C(O)c1ccc(COc2c(F)c(F)c(F)c(F)c2F)o1 | 8 | 3 | 1.1 | 6 | -18 | -31
COc1ccc(OC)c(N=c2oc3cc(O)ccc3cc2C(N)=O)c1 | 4 | 6 | 0.07 | -1 | -3 | -22
CCOC(=O)c1c(C)n(C)c2ccc(OC)c(NC(=O)CN3CCCCC3)c12 | x | x | -3.4* | x | x | x
CCOc1cc2c(cc1OCC)C(c1cc(OC)c(O)c(OC)c1)NCC2 (stereo not given) | 1 | 24* | 1.7 | 5 | 2 | -10
CCN(CC)c1ccc(NC(=O)CN2C(=O)CSc3ncccc32)c(C)c1 | 29 | 0 | -1.3 | 23* | 5 | 12
COC(=O)C1=C(C)N=C2SCCC(=O)N2C1c1ccc(C(=O)OC)cc1 (stereo not given) | 6 | -1 | 0.04 | -6 | 3 | -3
CCn1cc(SCC(=O)NCc2ccc3c(c2)OCO3)c2ccccc21 | 6 | 4 | 1.7 | 10 | 15 | 3
CCOc1ccc(N2C(=O)CC(N3CCN(c4ccccc4F)CC3)C2=O)cc1 (stereo not given) | 13 | 1 | -0.25 | 2 | 9 | 24*
CCOc1ccccc1N(CC(=O)OC)S(=O)(=O)c1ccccc1 | -1 | 5 | -0.39 | 4 | 1 | 11
CC1(C)CC(=O)C(C=NCCCN2CCOCC2)=C(O)C1 | -10 | 3 | 0.01 | 1 | -1 | -39
COc1ccc(CNC(=O)c2cc(-c3ccc(OC)c(OC)c3)on2)cc1 | 32* | 0 | -0.2 | 10 | 1 | 22*
O=C(/N=C1\NC(=O)C(F)(C(F)(F)F)S1)NC1CCCCC1 (stereo not given) | 17 | 3 | 0.31 | 24* | 8 | 14
COc1ccc(-c2nnc3ccc(SCC(=O)N4CCCCC4)nn23)cc1OC | 0 | -16 | 0.17 | 3 | 14 | -32
Cc1ccc(SCC(=O)NCc2ccco2)cc1 | 5 | 2 | -0.0025 | -3 | 1 | 14
O=C1C(C=NCCCN2CCCC2=O)=C(O)c2ccccc21 | x | x | -0.06 | x | x | x
CSc1ccccc1NS(=O)(=O)c1ccccc1 | 13 | -18 | -0.2 | 6 | 10 | 15
Cc1c(C(=O)N2CC(C)OC(C)C2)oc2ccccc12 (stereo not given) | 7 | 6 | -0.26 | 2 | 3 | 12
CCOc1ccccc1N(CC(=O)O)S(=O)(=O)c1ccccc1 | 46 | -5 | -0.77 | 40* | 6 | -3
COc1ccc2c(c1)CCc1c(C(=O)NCc3cccnc3)noc1-2 | 87* | 3 | -1 | 13 | -4 | 19
CCc1nc2c(n1O)CCc1nonc1-2 | 5 | 13 | -0.61 | -12 | 17 | -44
Cc1noc(NS(=O)(=O)c2ccc(NC(=O)CSc3ncccn3)cc2)c1C | -1 | 18 | -0.63 | 6 | 27 | -12
COc1cc(C)nc(NS(=O)(=O)c2ccccc2)n1 | 9 | 3 | -0.84 | 7 | -2 | 22*
O=C(Oc1ccc2c(c1)OCC2=O)c1ccccc1 | 12 | 6 | -1.2 | 4 | 13 | 43*
CCN1C(=O)c2c(C)nc3ccccc3c2C1=O | 0 | 24 | 0.6 | 6 | 29 | 4
Cc1cc(NC(=O)c2oc3ccccc3c2C)ccc1-n1cnnn1 | -14 | 2 | -5.5* | 4 | -25 | -11
